# Results collected from several papers.
# pEC50, pIC50: −log10 of the molar value.
# HLA class I histocompatibility antigen, A alpha chain: HLA class I histocompatibility antigen, A alpha chain (Homo sapiens, UniProt P04439)
# Htr2c: 5-hydroxytryptamine receptor 2C (Htr2c, Mus musculus, UniProt P34968)
# BACE1: Beta-secretase 1 (BACE1, Homo sapiens, UniProt P56817)
Compound,target,test,endpoint,result
CC(C)C[C@H](NC(=O)[C@@H]1CCCN1C(=O)[C@H](Cc1c[nH]c2ccccc12)NC(=O)[C@H](CC(=O)O)NC(=O)[C@H](Cc1ccc(O)cc1)NC(=O)[C@@H](NC(=O)[C@@H](N)Cc1ccc(O)cc1)C(C)C)C(=O)N[C@H](C(=O)N[C@@H](Cc1ccccc1)C(=O)O)[C@@H](C)O,"HLA class I histocompatibility antigen, A alpha chain",cell-free assay,pIC50,4.67
COc1cc(CCN)c(OC)cc1Br,Htr2c,"G protein activation, agonist, BRET",pEC50,8.37
CC(C)C[C@H](NC(=O)[C@@H](NC(=O)[C@H](CCCCN)NC(=O)[C@H](CC(=O)O)NC(=O)[C@H](Cc1ccc(O)cc1)NC(=O)[C@H](C)NC(=O)[C@@H](N)CCCNC(=N)N)[C@@H](C)O)C(=O)N[C@@H](Cc1ccc(O)cc1)C(=O)N[C@@H](Cc1ccccc1)C(=O)O,"HLA class I histocompatibility antigen, A alpha chain",cell-free assay,pIC50,7.82
C=CCOc1ccc(C(=O)/C=C/c2cccc(F)c2)c(OS(=O)(=O)c2ccc(OC)cc2)c1I,BACE1,"enzyme activity, inhibitor, fluorescence",pIC50,4.67
CCCC[C@H](NC(C)=O)C(=O)N[C@H]1CC(=O)NCCCC[C@@H](C(=O)N2CCC[C@@H]2C(=O)N[C@@H](C(=O)N2CCC[C@@H]2C(N)=O)C(C)C)NC(=O)[C@H](Cc2c[nH]c3ccccc23)NC(=O)[C@H](CCCNC(=N)N)NC(=O)[C@@H](Cc2ccccc2)NC(=O)[C@@H]2CCCN2C1=O,"Melanocyte-stimulating hormone receptor (MC1R, Homo sapiens, UniProt Q01726)","cAMP, agonist",pEC50,9.39
COc1cc(CCN)c(OC)cc1C#N,Htr2c,"G protein activation, agonist, BRET",pEC50,6.70
CCN(CC)C(=O)[C@@H]1C=C2c3cccc4[nH]cc(c34)C[C@H]2N(C)C1,"D(2) dopamine receptor (DRD2, Homo sapiens, UniProt P14416)","G protein activation, agonist, BRET",pEC50,8.80
C=CCOc1ccc(C(=O)/C=C/c2ccc(OC)cc2)c(OS(C)(=O)=O)c1I,BACE1,"enzyme activity, inhibitor, fluorescence",pIC50,4.32
